Wee1 degr inh: Wee1 degradation inhibitors, primary screen, cell-based, HeLa, Wee1K328M-luciferase, luminescence; 1.2% of 220,000 active; AID 1321, 2008; HeLa Luc-Wee1K328M stability; 100% = proteasome inhibitor MG132 effect; reporter increase, % at 5 µM;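 active means activation above the mean of all tested compounds plus 3 SD, set per screening run, cut at about 8.8% in these data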;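 further: cells exposed to compound for 20 h before luminescence read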
Target sequence (P30291 whole entry K328M): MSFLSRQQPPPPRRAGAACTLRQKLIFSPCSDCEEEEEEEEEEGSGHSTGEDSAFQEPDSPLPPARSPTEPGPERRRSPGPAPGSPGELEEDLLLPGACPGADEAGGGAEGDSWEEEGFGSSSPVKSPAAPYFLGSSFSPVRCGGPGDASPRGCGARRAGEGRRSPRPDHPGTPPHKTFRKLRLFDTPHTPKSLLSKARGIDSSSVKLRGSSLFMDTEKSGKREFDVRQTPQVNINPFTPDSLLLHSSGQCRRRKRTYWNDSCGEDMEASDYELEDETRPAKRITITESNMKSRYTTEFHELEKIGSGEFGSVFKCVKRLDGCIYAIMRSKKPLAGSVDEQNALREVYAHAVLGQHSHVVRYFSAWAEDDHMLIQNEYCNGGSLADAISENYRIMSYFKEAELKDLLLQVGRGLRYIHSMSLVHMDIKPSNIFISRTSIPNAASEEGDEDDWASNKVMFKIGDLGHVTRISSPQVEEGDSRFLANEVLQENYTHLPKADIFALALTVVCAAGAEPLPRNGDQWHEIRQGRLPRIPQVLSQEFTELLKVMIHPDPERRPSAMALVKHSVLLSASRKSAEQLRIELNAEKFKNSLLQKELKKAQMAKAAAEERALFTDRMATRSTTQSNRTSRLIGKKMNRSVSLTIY
b-catenin transl: modulators of beta-catenin nuclear translocation, primary screen, imaging, HeLa cells, immunofluorescence, high-content; nuclear translocation activity, % at 5 µM; 0.3% of 190,000 active; AID 1665, 2009;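 active means nuclear translocation activity above 50% at 5 µM, with a well cell count of 50 or more; inconclusive means wells under 50 cells across six images, flagged as toxic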;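 further: per-cell ratio of nuclear to cytoplasmic median beta-catenin stain intensity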
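Read-out: Nuclear/cytoplasmic beta-catenin signal ratio, % activation | Assay system: Human HeLa cell line | Times: 24 h compound exposure at 37°C, 5% CO2 | Signal: Fluorescence imaging of beta-catenin antibody stain plus DAPI | Dosing: 5 µM primary, 0.02–20 µM confirmation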
Autophagy mod: autophagy modulators in MEF cells, primary screen, imaging, high-content, MEF GFP-LC3; MEF GFP-LC3 puncta imaging; test concentration mostly 10 µM; calls only at 10 µM (by protocol); 0.98% of 190,000 active; AID 463193, 2010;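 active means percentage of spot-positive cells more than 3 SD above its plate mean, without a fluorescence outlier flag or 80% toxicity; inconclusive means no clear call, values can overlap the other calls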
MT stabilizer: microtubule stabilizers in HeLa cells, primary screen, imaging, high-content imaging; HeLa tubulin immunostaining HCS, 24 h; share of cells brighter than vehicle mean+2SD; % tubulin-high responders, % at 10 µM; 0.83% of 200,000 active; AID 2205, 2009;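 active means plate Z-score above 3 for both tubulin-high and condensed-nucleus cell shares, with cell loss under 80%, at 10 µM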;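 further: anti alpha tubulin signal scored within the nucleus-defined area of each cell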
Insulin prom up: insulin promoter activators in MIN6 cells, imaging, high-content screening, mouse beta cells. z-score at 5 µM. MIN6 insulin promoter-GFP reporter; hits give high values. 0.3% of 190,000 active;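 active means z-score above 3 at 5 µM with at least 500 cells counted in the well; inconclusive means wells under 500 cells, flagged as cytotoxic or low count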
Numbers stand for hits; . = inactive; ? = inconclusive; / = no result shown; + = active, no number. Rows were chosen to be rich in hits. Some 2.9% of all compounds tested hit in one or more screens of this group.

SMILES | Wee1 degr inh | b-catenin transl | Autophagy mod | MT stabilizer | Insulin prom up
CN=c1scc(-c2c[nH]c3ccccc23)n1C | 11.6 | . | . | . | .
CCN1CCN(CCNC(=O)c2ccc(/C=C3/Sc4ccccc4N(Cc4cccc(Cl)c4)C3=O)cc2)CC1 | . | . | + | . | .
CCCNc1cc(C)oc(=O)c1C(=O)CCC | . | / | . | . | /
CCn1c(CNc2cccc(C(F)(F)F)c2)n[nH]c1=S | . | . | . | . | .
O=C(Cn1c(NCCO)nc2ccccc21)NCC1CCCO1 (stereo not given) | . | . | + | . | .
CC(C)c1ccccc1NC(=O)COC(=O)C1(C)CC1(Cl)Cl (stereo not given) | . | . | . | . | .
O=c1[nH]c2ccccc2nc1/C=C/c1ccc(Cl)cc1 | . | . | . | . | .
O=C(c1nn2cccnc2c1Cl)N1CCN(c2ccccc2)CC1 | . | . | + | . | .
S=C(NCc1ccco1)NCC(c1ccco1)N1CCCCC1 (stereo not given) | . | . | . | . | .
COc1cc2c(cc1NC(=O)c1cccc(S(=O)(=O)N(C)C)c1)oc1ccccc12 | . | . | . | . | .
CN(C(=O)CSc1cc(C(=O)c2nccn2C)c2ccccc2n1)c1ccccc1 | . | . | / | / | ?
Cc1ccc2c(CC(=O)NC3=NCCS3)coc2c1 | . | . | . | . | /
Cc1ccc(C)c(C(=O)Nc2cc(C)nn2-c2nc(C)cc(C)n2)c1 | . | . | . | 12.9 | .
CC(OC(=O)c1cccc(S(=O)(=O)Nc2cccc(C(F)(F)F)c2)c1)C(=O)Nc1ccc2c(c1)OCCO2 (stereo not given) | 9.2 | . | . | . | .
COc1ccc(-c2nnc(SCC(=O)Nc3ccc(C)cc3)n2C)cc1 | 9.8 | . | . | . | .
O=C(c1ccccc1)c1cnc(-c2ccccc2)s1 | 10.1 | . | . | . | .
CCCCNC(=O)C1CC(=O)N(C2CCCCC2)C1 (stereo not given) | . | . | . | . | 3.02
CCCN1C(=O)/C(=C/c2c(N3CCNC(=O)C3CC(=O)OC)nc3c(C)cccn3c2=O)SC1=S (stereo not given) | . | . | / | / | 6.46
Cc1ccc(-c2nn(-c3ccccc3)cc2C(N)=O)o1 | . | . | . | . | /
Cc1nc(N2CCc3ccccc3C2)[nH]c(=O)c1Cc1ccccc1 | . | . | . | . | .
Cc1ccc(NS(=O)(=O)c2cc(C(=O)N3CCN(C)CC3)ccc2C)cc1C | 8.9 | . | . | . | .
CN(C)c1ccc(C(=O)N/N=C/c2cc(Br)cc(Br)c2O)cc1 | . | . | / | / | 4.7
O=C(/C=C/c1cn(CC(O)CN2CCCCC2)c2ccccc12)c1cccs1 (stereo not given) | . | . | + | . | 4.58
CCN(CC)CCNC(=S)Nc1ccc(F)cc1 | . | . | + | . | .
O=C1CSC(c2ccccc2)N1CC12CC3CC(CC(O)(C3)C1)C2 (stereo not given) | 13 | . | . | . | .
SMILES | Wee1 degr inh | b-catenin transl | Autophagy mod | MT stabilizer | Insulin prom up
CNC(=S)N1CCc2cc(OC)c(OC)cc2C1 | . | . | / | / | .
COc1cc2c3nnc(-c4ccc(F)cc4)c-3cn(Cc3ccc(F)cc3)c2cc1OC | . | / | + | . | /
Cn1nnnc1SCC(=O)NC(=O)c1cccc([N+](=O)[O-])c1 | . | . | / | / | .
Cc1cc(NS(=O)(=O)c2ccc(NC(=O)Nc3ccc4c(c3)OCO4)cc2)no1 | 8.9 | . | . | . | .
CCC(COC)NCc1cn(-c2ccc(OC)cc2)nc1-c1cccc(F)c1 (stereo not given) | . | . | . | . | .
COc1cc2c(cc1N/C=C(\C#N)c1nc(-c3ccccc3)cs1)oc1ccccc12 | . | . | + | . | /
O=C(CSc1nc2ccc(Cl)cc2o1)NCc1ccc2c(c1)OCO2 | . | / | . | . | 3.95
CN1\C(=C/C=C/C=C/C=[N+](C)C)C(C)(C)c2ccccc21 | . | / | + | . | ?
CCOC(=O)C1=C(C)N=C2SC=C(C)N2C1c1ccc(OC)cc1 (stereo not given) | . | . | . | 12.2 | .
COc1ccc(-c2[nH]ncc2CN2CCCC(C(=O)c3cccc(OC)c3)C2)cc1 (stereo not given) | . | . | . | . | /
Cc1cc(C)c(C)c(S(=O)(=O)N2CCN(C)CC2)c1C | . | . | + | . | .
N/C(=N\OC(=O)c1ccccc1Cl)c1ccccc1 | . | . | . | . | .
CN(C)c1ccc(N=C/C=C2\N(C)c3ccccc3C2(C)C)cc1 | . | / | . | . | /
CCNCc1cc(Cl)cc(OC)c1OC(C)C | 9.2 | . | . | . | /
Cc1ccc(/C=N/NC(=O)c2cc(-c3cccnc3)nc3ccccc23)cc1 | . | 82.6 | . | . | .
COc1ccc(C(=O)NCC(=O)OCC(=O)N2N=C(c3ccc(Cl)cc3)CC2c2ccco2)cc1OC (stereo not given) | . | . | . | . | .
CN(C)c1ccc(C(CNC(=O)c2ccccc2Br)c2c[nH]c3ccccc23)cc1 (stereo not given) | . | . | . | . | .
O=C(/C=C/c1ccc2c(c1)OCCCO2)c1ccccc1O | . | . | . | . | .
CS(=O)(=O)N1CCC(C(=O)N2CCN(C(c3ccccc3)c3ccccc3)CC2)CC1 | . | . | . | . | /
COc1cccc(C(=O)Nc2cc3c(cc2C(C)=O)OCCO3)c1 | . | / | . | . | .
CCN1CCN(CCNC(=O)c2ccc3c(c2)N(Cc2ccc(F)cc2)C(=O)/C(=C/c2ccccc2)S3)CC1 | . | . | . | . | .
Cc1[nH][nH]c(=O)c1C(c1c(C)[nH][nH]c1=O)c1cn(Cc2ccc(F)cc2)c2ccccc12 | . | . | . | 20 | .
Cc1nc2ccccc2c(=O)n1CCCN1CCOCC1 | . | . | / | / | .
O=C(Cc1ccccc1)NCC1CCCO1 (stereo not given) | 10.2 | / | . | . | /
Cc1nc(-n2[nH]c3c(c2=O)CCCC3)[nH]c(=O)c1Cc1ccccc1 | . | / | + | . | /
SMILES | Wee1 degr inh | b-catenin transl | Autophagy mod | MT stabilizer | Insulin prom up
CSC(=NC#N)N1CCN(c2ccc([N+](=O)[O-])cc2)CC1 | . | . | . | . | .
CCCNC(=O)NNC(=O)c1ccc(F)cc1 | . | . | . | . | .
COc1cccc(-c2csc(/C(C#N)=C/Nc3cc4oc5ccccc5c4cc3OC)n2)c1 | . | . | . | . | /
N#C/C(=C\c1cccc(O)c1)C(=O)Nc1ccc2c(c1)OCCO2 | . | . | / | / | .
CC(C)(C)NC(=O)CSc1nc(O)cc(=O)[nH]1 | . | . | . | . | .
COc1ccccc1N1CCN(CC(=O)Nc2ccc(CN3CCCCC3)cc2)CC1 | . | . | . | . | .
